Consider 30 compounds from ChEMBL document CHEMBL3046326, “Screening of dialkoxybenzenes and disubstituted cyclopentene derivatives against the cabbage looper, Trichoplusia ni, for the discovery of new feeding and oviposition deterrents” (J Agric Food Chem, 2007).

The experiment has as its system Trichoplusia ni. The experiment in a line: Feeding deterrent activity against freshly molted third-instar larval stage of Trichoplusia ni (cabbage looper), Trichoplusia ni at 50 ug/cm'2 after 3 to 5 hr by leaf disk choice bioassay. Format: functional. Put shortly:
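Leaf disk choice with freshly molted third instar larvae starved 4–5 h. One disk was painted on each side with 10 µL solution giving 50 µg/cm², the other with carrier solvent. Twenty-five larvae per treatment, stopped at ~50% control disk consumption (3–5 h). Deterrence = [(C − T)/(C + T)] × 100 from consumed areas; mean ± SE, Tukey's test p < 0.05.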
Consider `CCCCCCCCCO[C@H]1C=CC[C@H]1CCOCCC(C)C` (racemic), for which the Activity was 22%.
As to `CCCCCCCCCO[C@H]1C=CC[C@H]1CCO` (racemic), the Activity is recorded as 45.2%.
The same measure for `CCCCO[C@H]1C=CC[C@H]1CCO` (racemic): 41.6%; for `OCC[C@@H]1CC=C[C@@H]1O` (racemic): 36.6%; for `COCC[C@@H]1CC=C[C@@H]1OC` (racemic): -17.6%.
The same measure for `CCOCC[C@@H]1CC=C[C@@H]1OCC` (racemic): -17.8%; for `CCOc1ccccc1OCC` [1,2-DIETHOXYBENZENE]: -2.1%.
The result for `COc1ccccc1OC` [1,2-DIMETHOXYBENZENE] reads 26%; that for `CCCOc1ccccc1OCCC` [1,2-DIPROPOXYBENZENE], 26.2%.
Consider `CC(C)CCOc1cccc(OCCC(C)C)c1` [1,3-DIISOPENTOXYBENZENE], for which the Activity is -12.2%.
Regarding `COc1cccc(OC)c1` [1,3-DIMETHOXYBENZENE], the Activity worked out at 20.4%.
The same measure for `CC(C)CCOc1ccc(OCCC(C)C)cc1` [1,4-DIISOPENTOXYBENZENE]: 44%.
The same measure for `COc1ccc(OC)cc1` [1,4-DIMETHOXYBENZENE]: 9.9%; for `C=CCOc1ccccc1O` [1-hydroxy-2-allyloxybenzene]: 31.1%.
The same measure for `CCCCOc1ccccc1O` [1-hydroxy-2-butoxybenzene]: 12%.
Regarding `CCOc1ccccc1O` [1-hydroxy-2-ethoxybenzene], the Activity is reported as -5.3%.
Turning to `CCCOc1ccccc1O` [1-hydroxy-2-propoxybenzene], the Activity is -12%.
The result for `CCOc1cccc(O)c1` [1-hydroxy-3-ethoxybenzene] reads -18.7%; that for `CC(C)CCOc1cccc(O)c1` [1-hydroxy-3-isopentoxybenzene], -5.8%.
The same measure for `COc1cccc(O)c1` [1-hydroxy-3-methoxybenzene]: 44.7%.
Take `CCCOc1cccc(O)c1` [1-hydroxy-3-propoxybenzene]: the Activity came to 4%.
The same measure for `CCOc1ccc(O)cc1` [1-hydroxy-4-ethoxybenzene]: 29.8%; for `CC(C)CCOc1ccc(O)cc1` [1-hydroxy-4-isopentoxybenzene]: 29.5%.
The result for `CCCOc1ccc(O)cc1` [1-hydroxy-4-propoxybenzene] reads -28%.
The result for `CCCCOc1ccccc1OC` [1-methoxy-2-butoxybenzene] reads 23.5%; that for `CCOc1ccccc1OC` [1-methoxy-2-ethoxybenzene], 23.5%; that for `CCCCCOc1ccccc1OC` [1-methoxy-2-pentoxybenzene], 23.5%.
Take `CCCOc1ccccc1OC` [1-methoxy-2-propoxybenzene]: the Activity turned out to be 23.5%.
The same measure for `COc1ccccc1O` [GUAIACOL]: -7.5%.
The result for `COc1ccc(O)cc1` [MEQUINOL] reads -26.5%.
